From ChEMBL document CHEMBL1142454, “Synthesis and evaluation of novel 4-amino-4,6-androstadiene-3,17-dione: an analog of formestane” (2008) come the findings set out here.

Design in all cases: scale not given: the % may be the effect or the level left
The subject of one test is SN12C. Kind of test: Antitumor activity against human SN12C cells assessed as reduction of cell growth at 10 uM after 48 hrs by SRB assay. Type of test: functional. The gist of the method: (§1)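 NCI 60-cell-line primary screen, single dose 10^-5 M (final). Cells grown in RPMI 1640 with 5% FBS and 2 mM L-glutamine, seeded at 5000–40,000 cells/well and preincubated 24 h at 37 °C, 5% CO2. Compound is dissolved in DMSO, diluted in medium with gentamicin, and exposed 48 h. Cells are fixed with 10% TCA (final) and stained with 0.4% SRB; absorbance is read at 515 nm. Readout is growth percentage.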
(In SRB staining, fixed cells bind dye roughly in proportion to their protein.)

The next test concerns SK-OV-3. Description: Antitumor activity against human SKOV3 cells assessed as reduction of cell growth at 10 uM after 48 hrs by SRB assay. Type of test: functional. The essentials: as §1
In a further test the test system is RXF 393. Description: Antitumor activity against human RXF 393 cells assessed as reduction of cell growth at 10 uM after 48 hrs by SRB assay. It counts as functional. The gist of the method: as §1
Another test deals with RPMI-8226. Kind of test: Antitumor activity against human RPMI 8226 cells assessed as reduction of cell growth at 10 uM after 48 hrs by SRB assay. It counts as functional. The gist of the method:
as §1

Another test deals with NCI-H522. Kind of test: Antitumor activity against human NCI-H522 cells assessed as reduction of cell growth at 10 uM after 48 hrs by SRB assay. Type of test: functional. The gist of the method: as §1
Another test relates to ACHN. Description: Antitumor activity against human ACHN cells assessed as reduction of cell growth at 10 uM after 48 hrs by SRB assay. Type of test: functional. The gist of the method: as §1
In another test the test system is T47D. Kind of test: Antitumor activity against human T47D cells assessed as reduction of cell growth at 10 uM after 48 hrs by SRB assay. Type of test: functional. The gist of the method:
(§2)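 NCI-60 one-dose primary screen at 10^-5 M final. Cells grown in RPMI 1640 with 5% FBS and 2 mM L-glutamine, plated at 5000–40,000 cells/well and preincubated 24 h at 37 °C, 5% CO2. Drug stocks in DMSO, diluted in medium with gentamicin. Exposure 48 h, then fixed in situ with TCA (10% final) for 60 min at 4 °C. Stained with 0.4% SRB in 1% acetic acid, bound dye solubilized in 10 mM trizma base, absorbance read at 515 nm. Reported as mean growth percent; negative values indicate cell kill.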

The next test relates to HOP-62. Description: Antitumor activity against human HOP-62 cells assessed as reduction of cell growth at 10 uM after 48 hrs by SRB assay. Type of test: functional. The essentials: as §1
The next test concerns NCI-H322M. Description: Antitumor activity against human NCI-H322M cells assessed as reduction of cell growth at 10 uM after 48 hrs by SRB assay. Type of test: functional. The essentials:
as §1

The next test concerns HT-29. Kind of test: Antitumor activity against human HT-29 cells assessed as reduction of cell growth at 10 uM after 48 hrs by SRB assay. It counts as functional. The essentials: as §1
Test [1] is described as follows: Antitumor activity against human Hs 578T cells assessed as reduction of cell growth at 10 uM after 48 hrs by SRB assay. It counts as functional. The essentials: as §1
The subject of a further test is SNB-19. Kind of test: Antitumor activity against human SNB-19 cells assessed as reduction of cell growth at 10 uM after 48 hrs by SRB assay. It counts as functional. The gist of the method: as §1
The next test concerns HCT-15. Kind of test: Antitumor activity against human HCT-15 cells assessed as reduction of cell growth at 10 uM after 48 hrs by SRB assay. It counts as functional. The gist of the method: as §1
The nature of test [2]: Antitumor activity against human 786-O cells assessed as reduction of cell growth at 10 uM after 48 hrs by SRB assay. Type of test: functional, 786-0. The essentials:
as §1

A further test concerns NCI-H226. Kind of test: Antitumor activity against human NCI-H226 cells assessed as reduction of cell growth at 10 uM after 48 hrs by SRB assay. Type of test: functional. The essentials:
as §1

The next test has as its system SF-268. Kind of test: Antitumor activity against human SF-268 cells assessed as reduction of cell growth at 10 uM after 48 hrs by SRB assay. It counts as functional. The gist of the method:
as §1

Another test relates to HL-60(TB). Description: Antitumor activity against human HL-60(TB) cells assessed as reduction of cell growth at 10 uM after 48 hrs by SRB assay. It counts as functional. The essentials:
as §1

A further test concerns A498. Kind of test: Antitumor activity against human A-498 cells assessed as reduction of cell growth at 10 uM after 48 hrs by SRB assay. Type of test: functional. The essentials:
as §1

The subject of the next test is TK-10. Description: Antitumor activity against human TK-10 cells assessed as reduction of cell growth at 10 uM after 48 hrs by SRB assay. It counts as functional. The gist of the method:
as §2

In the next test the test system is IGROV-1. Kind of test: Antitumor activity against human IGROV1 cells assessed as reduction of cell growth at 10 uM after 48 hrs by SRB assay. It counts as functional. The gist of the method: as §1
In a further test the test system is A549. Kind of test: Antitumor activity against human A549/ATCC cells assessed as reduction of cell growth at 10 uM after 48 hrs by SRB assay. It counts as functional. The gist of the method:
as §1

The next test concerns HCC 2998. Description: Antitumor activity against human HCC2998 cells assessed as reduction of cell growth at 10 uM after 48 hrs by SRB assay. It counts as functional. The essentials:
as §1

SMILES strings stand for the structures.

As to `C[C@]12CCC(=O)C(N)=C1C=C[C@@H]1[C@@H]2CC[C@]2(C)C(=O)CC[C@@H]12.Cl`, the Activity with SN12C is on record as 88.53%; in the test with SK-OV-3, 120.27%; in the test on RXF 393 it was 95.21%; in the test on RPMI-8226 it was -18.11%; with NCI-H522, 76.59%; in the test with ACHN it was 88.16%. Besides, the Activity in the test on T47D was 73.66%; in the test on HOP-62, 111.88%; in the test with NCI-H322M it was 88.38%; with HT-29, 51.17%; in test [1] it was 112.26%; with SNB-19, 102.8%. Moreover, the Activity in the test on HCT-15 is listed as 72.99%; in test [2] it was 89.28%; in the test with NCI-H226, 96.3%; in the test on SF-268 it was 89.03%; with HL-60(TB), 52.53%; with A498, 99.19%. Moreover, the Activity turned out to be 85.59% in the test with TK-10, 49.46% in the test with IGROV-1, 103.34% with A549 and 96.01% in the test with HCC 2998.
Turning to `C[C@]12CC[C@H]3[C@@H](CCC4=CC(=O)CC[C@@]43CF)[C@@H]1CCC2=O`, the Activity with SN12C worked out at 113.5%; with SK-OV-3, 120.5%; in the test on RXF 393, 67.71%; with NCI-H522 it was 87.35%; in the test on ACHN, 119.9%; in the test on T47D, 39.44%. In addition, the Activity is reported as 123.96% with HOP-62; 101.55% in the test on NCI-H322M; 116.4% in the test with HT-29; 127.96% in test [1]; 109.3% in the test on SNB-19; 106.17% in the test with HCT-15. In addition, the Activity in test [2] is listed as 105.6%; in the test on NCI-H226 it was 111.29%; in the test with SF-268 it was 109.8%; in the test with HL-60(TB) it was 112.8%; in the test on A498, 111.1%; with TK-10 it was 114.8%. In addition, the Activity in the test on IGROV-1 turned out to be 62.42%; with A549, 99.26%; in the test with HCC 2998 it was 139.86%.
On to `C[C@]12CCC(=O)C(Oc3ccccc3)=C1CC[C@@H]1[C@@H]2CC[C@]2(C)C(=O)CC[C@@H]12`, for which the Activity in the test on SN12C turned out to be 90.07%; in the test with SK-OV-3, 117.4%; with RXF 393, 107.93%; with RPMI-8226, 87.07%; in the test on NCI-H522 it was 87.31%; with ACHN, 105.72%. Moreover, the Activity with T47D was 116.7%; in the test on HOP-62 it was 106.47%; in the test on NCI-H322M, 106.72%; in the test with HT-29, 100.27%; in test [1], 103.5%; in the test on SNB-19, 114.92%. Besides, the Activity with HCT-15 worked out at 94.74%; in test [2], 100.78%; in the test on NCI-H226 it was 96.55%; in the test on SF-268, 113.44%; in the test on HL-60(TB), 105.95%; in the test with A498 it was 103%. The Activity with TK-10 is 122.99%; in the test with IGROV-1, 55.73%; with A549, 100.25%; in the test on HCC 2998, 128.78%.
As for `CCOC1=C2CC[C@@H]3[C@H](CC[C@]4(C)C(=O)CC[C@@H]34)[C@@]2(C)CCC1=O`, the Activity in the test on SN12C was found to be 110.6%; in the test with SK-OV-3, 111.3%; with RXF 393, 117.9%; in the test on NCI-H522, 91%; with ACHN it was 105.1%; in the test with T47D, 117.94%. For the same compound, the Activity with HOP-62 was 103.52%; with NCI-H322M, 95.97%; in the test with HT-29 it was 98.16%; in test [1] it was 118.13%; with SNB-19, 112.3%; in the test on HCT-15, 110.45%. Besides, the Activity in test [2] was determined as 103.4%; in the test on NCI-H226 it was 98.58%; with SF-268 it was 128.3%; in the test with HL-60(TB), 112.2%; with A498, 105.6%; with TK-10, 100.6%. Also, the figures for the Activity in the test with IGROV-1, in the test with A549 and in the test with HCC 2998 were 85.75%, 97.79% and 125.75%, respectively.
